According to ChEMBL document CHEMBL4368872, “Synthesis and anticonvulsant activity of phenoxyacetyl derivatives of amines, including aminoalkanols and amino acids” (Medchemcomm, 2018):
The source made the active and inactive calls. No cut-off for these calls is given here.

Tests used:
Mus musculus [1] = assay: Anticonvulsant activity in CF-1 mouse model of maximal electroshock-induced seizure assessed as suppression of tonic hind limb extension at 100 mg/kg, ip measured at 0.5 hrs post dose; type: functional, organism-based
Method in brief: (§1)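 Mice dosed i.p. and given maximal electroshock at 50 mA. Read-out is protection, reported as number protected / number tested at 0.25, 0.5, 1 and 4 h after dosing.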

[2] = Neurotoxicity in Sprague-Dawley rat at 30 mg/kg, po measured after 4 hrs by rotarod test; type: toxicity, organism-based; conditions: in vivo
Method in brief: (§2)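 Rat neurotoxicity after i.p. or p.o. dosing was scored as animals impaired / animals tested at each time point. For p.o. dosing, TD50 was obtained by probit analysis.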

Mus musculus [3] = assay: Anticonvulsant activity in CF-1 mouse model of subcutaneous pentylenetetrazole-induced seizure assessed as reduction in convulsions at 30 mg/kg, ip measured at 0.5 hrs post dose; type: functional, organism-based
Method in brief: (§3)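 Mice dosed i.p., then given pentylenetetrazole 85 mg/kg in 0.9% NaCl s.c. into the posterior midline of the neck. Seizures watched for at least 30 min. Scored as protected / tested at 0.5 and 4 h.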

Mus musculus [4] = assay: Anticonvulsant activity in CF-1 mouse model of maximal electroshock-induced seizure assessed as suppression of tonic hind limb extension at 300 mg/kg, ip measured at 0.5 hrs post dose; type: functional, organism-based; method in brief: as §1
Mus musculus [5] = assay: Anticonvulsant activity in CF-1 mouse model of subcutaneous pentylenetetrazole-induced seizure assessed as reduction in convulsions at 100 mg/kg, ip measured at 0.5 hrs post dose; type: functional, organism-based; method in brief: as §3
[6] = Neurotoxicity in CF-1 mouse at 300 mg/kg, ip measured after 0.5 hrs by rotarod test; type: toxicity, organism-based; conditions: in vivo
Method in brief: (§4)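 Mice dosed i.p. were placed on a 1 in. knurled rod turning at 6 rpm. Toxicity was scored as failure to keep balance for at least 1 min, i.e. falling off three or more times. Results are reported as animals showing toxicity / animals tested at each time point.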

[7] = Neurotoxicity in Sprague-Dawley rat at 30 mg/kg, po measured after 2 hrs by rotarod test; type: toxicity, organism-based; conditions: in vivo; method in brief: as §2
Mus musculus [8] = assay: Anticonvulsant activity in CF-1 mouse model of maximal electroshock-induced seizure assessed as suppression of tonic hind limb extension at 100 mg/kg, ip measured at 4 hrs post dose; type: functional, organism-based; method in brief: as §1
[9] = Neurotoxicity in CF-1 mouse at 100 mg/kg, ip measured after 1 hr by rotarod test; type: toxicity, organism-based; conditions: in vivo; method in brief: as §4
Rattus norvegicus [10] = assay: Anticonvulsant activity in Sprague-Dawley rat model of maximal electroshock-induced seizure assessed as suppression of tonic hind limb extension at 30 mg/kg, po measured at 1 hr post dose; type: functional, organism-based
Method in brief: (§5)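 Rats given 30 mg/kg p.o. and tested by maximal electroshock at 150 mA. Scored as number protected / number tested (4 per group) at 0.25, 0.5, 1, 2 and 4 h after dosing.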

Mus musculus [11] = assay: Anticonvulsant activity in CF-1 mouse model of subcutaneous pentylenetetrazole-induced seizure assessed as reduction in convulsions at 300 mg/kg, ip measured at 0.5 hrs post dose; type: functional, organism-based; method in brief: as §3
[12] = Neurotoxicity in CF-1 mouse at 300 mg/kg, ip measured after 4 hrs by rotarod test; type: toxicity, organism-based; conditions: in vivo; method in brief: as §4
Mus musculus [13] = assay: Anticonvulsant activity in CF-1 mouse model of maximal electroshock-induced seizure assessed as suppression of tonic hind limb extension at 100 mg/kg, ip measured at 1 hr post dose; type: functional, organism-based; method in brief: as §1
Mus musculus [14] = assay: Anticonvulsant activity in CF-1 mouse model of maximal electroshock-induced seizure assessed as suppression of tonic hind limb extension at 30 mg/kg, ip measured at 0.5 hrs post dose; type: functional, organism-based; method in brief: as §1
[15] = Neurotoxicity in CF-1 mouse at 30 mg/kg, ip measured after 0.5 hrs by rotarod test; type: toxicity, organism-based; conditions: in vivo; method in brief: as §4
Mus musculus [16] = assay: Anticonvulsant activity in CF-1 mouse model of subcutaneous pentylenetetrazole-induced seizure assessed as reduction in convulsions at 30 mg/kg, ip measured at 4 hrs post dose; type: functional, organism-based; method in brief: as §3
[17] = Neurotoxicity in CF-1 mouse at 30 mg/kg, ip measured after 4 hrs by rotarod test; type: toxicity, organism-based; conditions: in vivo; method in brief: as §4
Mus musculus [18] = assay: Anticonvulsant activity in CF-1 mouse model of subcutaneous pentylenetetrazole-induced seizure assessed as reduction in convulsions at 300 mg/kg, ip measured at 4 hrs post dose; type: functional, organism-based; method in brief: as §3
Mus musculus [19] = assay: Anticonvulsant activity in CF-1 mouse model of maximal electroshock-induced seizure assessed as suppression of tonic hind limb extension at 300 mg/kg, ip measured at 4 hrs post dose; type: functional, organism-based; method in brief: as §1
[20] = Neurotoxicity in Sprague-Dawley rat at 30 mg/kg, po measured after 0.25 hrs by rotarod test; type: toxicity, organism-based; conditions: in vivo; method in brief: as §2
Mus musculus [21] = assay: Anticonvulsant activity in CF-1 mouse model of maximal electroshock-induced seizure assessed as suppression of tonic hind limb extension at 30 mg/kg, ip measured at 4 hrs post dose; type: functional, organism-based; method in brief: as §1
[22] = Neurotoxicity in Sprague-Dawley rat at 30 mg/kg, po measured after 0.5 hrs by rotarod test; type: toxicity, organism-based; conditions: in vivo; method in brief: as §2
Rattus norvegicus [23] = assay: Anticonvulsant activity in Sprague-Dawley rat model of maximal electroshock-induced seizure assessed as suppression of tonic hind limb extension at 30 mg/kg, po measured at 2 hrs post dose; type: functional, organism-based; method in brief: as §5
Mus musculus [24] = assay: Anticonvulsant activity in CF-1 mouse model of subcutaneous pentylenetetrazole-induced seizure assessed as reduction in convulsions at 100 mg/kg, ip measured at 4 hrs post dose; type: functional, organism-based; method in brief: as §3
[25] = Neurotoxicity in Sprague-Dawley rat at 30 mg/kg, po measured after 1 hr by rotarod test; type: toxicity, organism-based; conditions: in vivo; method in brief: as §2
[26] = Mutagenicity in Salmonella typhimurium TA100 assessed as mutagenicity index at 50 to 500 ug/plate preincubated for 30 mins followed by top agar addition and measured after 48 hrs in presence of liver S9 fraction by Ames test; type: toxicity, subcellular; conditions: salmonella enterica subsp. enterica serovar typhimurium, s9, 48 h
Method in brief: (§6)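 Ames plate incorporation in S. typhimurium TA100 or TA1535, with or without S9. Overnight culture, compound in DMSO (50–500 µg per plate) and buffer or S9 mix preincubated 30 min at 37 °C, then top agar on glucose minimal agar. Incubated 48 h at 37 °C, revertants counted in triplicate. Vehicle negative control; NaN3 (−S9) and 2AA (+S9) positive controls. MI = revertants with compound / negative-control revertants; MI ≥ 2 with dose-response counts as positive.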

[27] = Neurotoxicity in CF-1 mouse at 100 mg/kg, ip measured after 0.5 hrs by rotarod test; type: toxicity, organism-based; conditions: in vivo; method in brief: as §4
Salmonella typhimurium [28] = assay: Antimutagenic activity against Salmonella typhimurium TA100 assessed as inhibition of NaN3-induced mutation at 500 ug/plate preincubated for 30 mins followed by top agar addition and measured after 48 hrs in presence of liver S9 fraction by Ames test relative to control; type: organism-based; conditions: salmonella enterica subsp. enterica serovar typhimurium, s9, 48 h
Salmonella typhimurium [29] = assay: Antimutagenic activity against Salmonella typhimurium TA100 assessed as inhibition of NaN3-induced mutation at 100 ug/plate preincubated for 30 mins followed by top agar addition and measured after 48 hrs in presence of liver S9 fraction by Ames test relative to control; type: organism-based; conditions: salmonella enterica subsp. enterica serovar typhimurium, s9, 48 h
Salmonella typhimurium [30] = assay: Antimutagenic activity against Salmonella typhimurium TA1535 assessed as inhibition of NaN3-induced mutation at 250 ug/plate preincubated for 30 mins followed by top agar addition and measured after 48 hrs in presence of liver S9 fraction by Ames test relative to control; type: organism-based; conditions: salmonella enterica subsp. enterica serovar typhimurium, s9, 48 h
Salmonella typhimurium [31] = assay: Antimutagenic activity against Salmonella typhimurium TA1535 assessed as inhibition of NaN3-induced mutation at 50 ug/plate preincubated for 30 mins followed by top agar addition and measured after 48 hrs in presence of liver S9 fraction by Ames test relative to control; type: organism-based; conditions: salmonella enterica subsp. enterica serovar typhimurium, s9, 48 h
Salmonella typhimurium [32] = assay: Antimutagenic activity against Salmonella typhimurium TA1535 assessed as inhibition of NaN3-induced mutation at 100 ug/plate preincubated for 30 mins followed by top agar addition and measured after 48 hrs in presence of liver S9 fraction by Ames test relative to control; type: organism-based; conditions: salmonella enterica subsp. enterica serovar typhimurium, s9, 48 h
[33] = Neurotoxicity in CF-1 mouse at 100 mg/kg, ip measured after 4 hrs by rotarod test; type: toxicity, organism-based; conditions: in vivo; method in brief: as §4
[34] = Mutagenicity in Salmonella typhimurium TA1535 assessed as mutagenicity index at 50 to 500 ug/plate preincubated for 30 mins followed by top agar addition and measured after 48 hrs in absence of liver S9 fraction by Ames test; type: toxicity; conditions: salmonella enterica subsp. enterica serovar typhimurium, s9, 48 h; method in brief: as §6
Salmonella typhimurium [35] = assay: Antimutagenic activity against Salmonella typhimurium TA100 assessed as inhibition of NaN3-induced mutation at 250 ug/plate preincubated for 30 mins followed by top agar addition and measured after 48 hrs in presence of liver S9 fraction by Ames test relative to control; type: organism-based; conditions: salmonella enterica subsp. enterica serovar typhimurium, s9, 48 h
[36] = Mutagenicity in Salmonella typhimurium TA100 assessed as mutagenicity index at 50 to 500 ug/plate preincubated for 30 mins followed by top agar addition and measured after 48 hrs in absence of liver S9 fraction by Ames test; type: toxicity; conditions: salmonella enterica subsp. enterica serovar typhimurium, s9, 48 h; method in brief: as §6
Salmonella typhimurium [37] = assay: Antimutagenic activity against Salmonella typhimurium TA1535 assessed as inhibition of NaN3-induced mutation at 500 ug/plate preincubated for 30 mins followed by top agar addition and measured after 48 hrs in presence of liver S9 fraction by Ames test relative to control; type: organism-based; conditions: salmonella enterica subsp. enterica serovar typhimurium, s9, 48 h
Salmonella typhimurium [38] = assay: Antimutagenic activity against Salmonella typhimurium TA100 assessed as inhibition of NaN3-induced mutation at 50 ug/plate preincubated for 30 mins followed by top agar addition and measured after 48 hrs in presence of liver S9 fraction by Ames test relative to control; type: organism-based; conditions: salmonella enterica subsp. enterica serovar typhimurium, s9, 48 h
[39] = Mutagenicity in Salmonella typhimurium TA1535 assessed as mutagenicity index at 50 to 500 ug/plate preincubated for 30 mins followed by top agar addition and measured after 48 hrs in presence of liver S9 fraction by Ames test; type: toxicity, subcellular; conditions: salmonella enterica subsp. enterica serovar typhimurium, s9, 48 h; method in brief: as §6
Rattus norvegicus [40] = assay: Anticonvulsant activity in Sprague-Dawley rat model of maximal electroshock-induced seizure assessed as suppression of tonic hind limb extension at 30 mg/kg, po measured at 4 hrs post dose; type: functional, organism-based; method in brief: as §5

SMILES	Activity (Mus musculus [1])	Activity [2]	Activity (Mus musculus [3])	Activity (Mus musculus [4])	Activity (Mus musculus [5])	Activity [6]	Activity [7]	Activity (Mus musculus [8])	Activity [9]	Activity (Rattus norvegicus [10])	Activity (Mus musculus [11])	Activity [12]	Activity (Mus musculus [14])	Activity [15]	Activity (Mus musculus [16])	Activity [17]	Activity (Mus musculus [18])	Activity (Mus musculus [19])	Activity (Mus musculus [21])	Activity (Mus musculus [24])	further results
Cc1cccc(C)c1OCC(=O)NC(C)CO (stereo unspecified)	inactive	Non-Toxic	inactive	Active	inactive	Toxic	Non-Toxic	inactive	Non-Toxic	inactive	inactive	Non-Toxic	inactive	Non-Toxic	inactive	Non-Toxic	inactive	inactive	inactive	inactive	Activity (Mus musculus [13]): inactive; Activity [20]: Non-Toxic; Activity [22]: Non-Toxic; Activity (Rattus norvegicus [23]): inactive; Activity [25]: Non-Toxic
CC[C@@H](CO)NC(=O)COc1c(C)cccc1C	inactive	–	inactive	Active	inactive	Toxic	–	inactive	Non-Toxic	–	inactive	Non-Toxic	inactive	Non-Toxic	inactive	Non-Toxic	inactive	inactive	inactive	inactive	Activity index [26]: 0.7 to 1.7; Activity [27]: Non-Toxic; inhibition (INH) (Salmonella typhimurium [28]): 43%; inhibition (INH) (Salmonella typhimurium [29]): 34%; inhibition (INH) (Salmonella typhimurium [30]): 19%; inhibition (INH) (Salmonella typhimurium [31]): 12%; inhibition (INH) (Salmonella typhimurium [32]): 22%; Activity [33]: Non-Toxic; Activity index [34]: 0.7 to 1.7; inhibition (INH) (Salmonella typhimurium [35]): 28%; Activity (Mus musculus [13]): inactive; Activity index [36]: 0.7 to 1.7; inhibition (INH) (Salmonella typhimurium [37]): 24%; inhibition (INH) (Salmonella typhimurium [38]): 26%; Activity index [39]: 0.7 to 1.7
CNC(=O)C(C)NC(=O)COc1c(C)cccc1C (stereo unspecified)	–	Non-Toxic	inactive	Active	inactive	Toxic	Non-Toxic	inactive	–	inactive	inactive	Non-Toxic	inactive	Non-Toxic	inactive	Non-Toxic	inactive	inactive	inactive	inactive	Activity (Rattus norvegicus [40]): inactive; Activity [33]: Non-Toxic; Activity [20]: Non-Toxic; Activity [22]: Non-Toxic; Activity (Rattus norvegicus [23]): inactive; Activity [25]: Non-Toxic
